From the EternaBench riboswitch data

Tested on: MS2 coat protein
Assay: apparent Kd, MS2 coat protein; higher = weaker binding; RNA-MaP array; FMN 200 µM where present
How it was run: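 Two titrations, one without ligand and one with constant ligand, were run with SNAP-549-labelled MS2 coat protein from 0.7 or 1.5 nM, doubling to 3 µM. The targets were designs transcribed by stalled E. coli RNA polymerase on Illumina sequencing-chip clusters, in 100 mM Tris-HCl pH 7.5, 80 mM KCl, 4 mM MgCl2, BSA, DTT, yeast tRNA and Tween-20. The apparent Kd is the median of filtered per-cluster binding-curve fits, with green signal normalised to red-channel RNA signal and control-cluster median Fmax.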

[1] = designed as: OFF switch for flavin mononucleotide, no ligand
[2] = ligand present: flavin mononucleotide, designed as: OFF switch for flavin mononucleotide
[3] = designed as: ON switch for flavin mononucleotide, no ligand
[4] = ligand present: flavin mononucleotide, designed as: ON switch for flavin mononucleotide

Sequence	apparent Kd [1] [nM]	apparent Kd [2] [nM]	apparent Kd [3] [nM]	apparent Kd [4] [nM]
GUUUUACAUGAGGAUCACCCAUGUGAGGAUAUAUUGUUAUUUUUAAUAUUUUUUAGUGGUAGAAGGCGCGUGAU	31.4	26		
UAAAAUAGUGUGAGGAUAUGCUGGUCCUUGGAUCAGCAGAAGGCACAUGAGGAUCACCCAUGUAGUUAAUUAUA	41.8	268		
GUUUCGGGAGGAUAUGCGUGGAUUGUUCUCGUAUGUUGUUUACAUGAGGAUCACCCAUGUAGAAGGUCUGGAGC	170	136		
UACGUACAGAAGAACUCCGGAUCUAGAAGGGACAUGAGGAUCACCCAUGUACCGUUGAUUGCUUGUCAGGAUAUAGACCCGGCC	6.07	14.2		
GAGCUAUGAGGAUAUGCAUAUAUACGGUUUCGUGUGGUACUACAUGAGGAUCACCCAUGUAGAAGGCGUGGCUG	17.7	15.1		
AAAUCUCAGAUAGGAUAUAUAGGAUAACUUAAGACCUAACAUGAGGAUCACCCAUGUGAUUAUUCGUAGAAGGAUCAUUGACCC			166	175
AGGGUAGACGUAGGAUAUACGGAAUGAAUGAAAGUAGAAGGAUGACAUGAGGAUCACCCAUGUGAAAUGAAAUGAUGAAGGGUG	579	510		
UCACGGGAUUGAGGAUAUAUAUAAAUUUAUACAAUAGAAGGCAAAUUUUUAGUUUUUUCACUUUACAUGAGGAUCACCCAUGUU	26.2	24.2		
AAAAAGUCAGGAUAUACGAAAAAAAAAAAAAAAAAAAAAAAGUAGAAGGGACAUGAGGAUCACCCAUGUGAAAA	74.7	39.3		
GAUUAAUGCAAGGAUAUGCUAUUAAUUUAUUUUGCAGAAGGUGCAACAUGAGGAUCACCCAUGUUGGAGGGUAU	22.3	33.4		
ACAGAGCCUGACAUGAGGAUCACCCAUGUUAGAUUGUUAUGUCAGGAUAUUGUCUAGCAACUAGACAAGAAGGGACGCUCUGUG			71.2	8.88
UUACCUCAUGAGAAGGACAUGAGGAUCACCCAUGUAGGAUAUCAUGGGUCAGUGGAAUUGAAUCUUCGGAUUCAAUAACUCUAU			114	34.5
CCUUUUGUAUAAGGAUAUGUAACAAGGUAUAGAUCGGUAGAAUUUGUGCUUACAGAAGGUAUACAUGAGGAUCACCCAUGUCGA	22.1	140		
UAUCCACAUGAGGAUCACCCAUGUCAGGAUAUUAGAUCUAUAUAUACAUAUAAUUAUUUAAGAAGGGACACUAA	11.5	11.8		
GUUAUAAAGGUAGGAUAUUGUAUUAUAAUUAAAUAAGAAGGAUCUCACAUGAGGAUCACCCAUGUAAGAGGAUCACCCAUGUAG	20.1	14.6		
AACAGCUCGUCAGGAUAUAUUAUAAUAAUACGGCAGUUUGUACAUGAGGAUCACCCAUGUUGUAUGUAGAAGGGACGAGCUGAA	9.86	8.91		
UAAAAGCUAGGAUAUACAUGAGGAUCACCCAUGUCACGGGUGCCACACCGAAAGGUGCGUAGAAGGAGCCCAAA	38.6	103		
AUUAAACAUGAGGAUCACCCAUGUCAACAAAGUCGAGGAUAUGGGCAAAUAAAUUAAGAACCAGAAGGCGAAUAAU			435	40.5
AGAAAGGUAGGAUAUACGAAAAAAAAGGGUAGAAAAAAAACACAUGAGGAUCACCCAUGUAGAAGGACCAAAGA	28.9	96.6		
CGGAGCAUCGAGAAGGGCACAUGGACAACUAAACAUGAGGAUCACCCAUGUGCAGGAUAUCGAAAAUCAUGUGGCCUUGGCCGU	15.9	155		
AAGUCUGGACGAGGAUAUCAGUUGUAUCUAGCAUCAACAUGAGGAUCACCCAUGUUGCAAUAGGGUGAGAAGGCGUUUGGGCAA			150	20.6
AUCCAGCGAGGAUAUACAUAGUUUUUUUCGUUUUGUCUCGAACAUGAGGAUCACCCAUGUAGAAGGUGCUUCAC	72.5	67.2		
GUGACGAAUGUAGGAUAUGCUGAGGAAUACUCAGCAGAAGGACAUGAGGAUCACCCAUGUACUAAUAGUGAUAAUAAACGUCAC	15.6	77.6		
CCUAUACAUGAGGAUCACCCAUGUCAGGAUAUAGAAAGCCGCGGAAUAGGCCGCGGCACUAGAAGGGACUGGCU	27.5	40.5		

Sequence	apparent Kd [1] [nM]	apparent Kd [2] [nM]	apparent Kd [3] [nM]	apparent Kd [4] [nM]
UUUGGGAACUCUAUGGGCCGCUACAUGAGGAUCACCCAUGUGCAGGAUAUAGGUGUUACUACCGCCUAGAAGGGCACAGACUGA	23.4	42.5		
UGAUUGCGUGUUAGGAUAUGGUUUGGUGUUUCGGGCUAGAAGGGACAUGAGGAUCACCCAUGUAACUGGCGGGU	54.9	67.7		
GUAGCAUACCAAGGAUAUUCAGGGCGUGGAUAGACAUGAGGAUCACCCAUGUGGCGAAAGCCUAGGGAGAAGGUGGAAUGCUAC			36.1	20.1
GAAGAAAAGGCAGGAUAUCAGAAACACAUGAUAAGGAGAUGCAACAUGAGGAUCACCCAUGUAAAUGAGAAGGGCCGCCCUUCC	35.6	62.1		
AUGCCUAAUGAGAAGGUGUGUAUAAAUUAUAUACAAGGAUAUCGGUCAAGCAUGAAAACAUGAGGAUCACCCAUGUUAAGGCAU			7.77	6.72
UUGGACGUCCUAGGAUAUGUAGGAUAUUCCUACAUGAGGAUCACCCAUGUUGACAUGGAAGAAGGACAGAAGGACGAUGUCCAU			551	71.3
AUUUAUUUUGUGAGGAUAUGCAGGAUCUAGCUCCAGUAGAAGGCACAUGAGGAUCACCCAUGUGGGUCCGAGAC	22.9	111		
AUCCUACAUGAGGAUCACCCAUGUAAGGAUAUGCGGCGACGAGAUUGUCUAUACGGCCGCAGAAGGUACCCGGG	16.1	18.6		
GAAAACUGAGGAUAUACUUUGGGAAAAGAAAAGAUGAUGUUACAUGAGGAUCACCCAUGUAGAAGGCAGAAAAA	25.9	36		
AUAAGCUCGUCAGGAUAUACGUCACUGCGUCAGCAGUGUGGUAAGAUCACAUGAGGAUCACCCAUGUAGAAGGGACGAGCUGAU	14.7	266		
GACAUGAGGAUCACCCAUGUCCUUCCAGAAGGCUGGCGCGCGAAACCUAAAUCAGUUCCGCGCACAGAGGAUAUGGGCAGUUGG			72.2	15.9
GCAUGACAAAGUCAUGCAUUACGAACAUGAGGAUCACCCAUGUAGGAUAUGCUACUCAAAGAGUAGCAGAAGGACAUGUGUCUU	32.7	158		
UGGCGGAGCAGAGGAUAUUACAUGAGGAUCACCCAUGUAUGAACCAAUAGCUGGAAACAGCAAUGUAAGAAGGCUGCUCCGACA	12.1	176		
AUCUUGUCAGGAUAUGACUACAUAAAAAAAAAAAAAUGUAGUCAGAAGGGACAUGAGGAUCACCCAUGUACUAA	34.9	54.1		
ACCGUGUCAGGAUAUCCUGCUGUGCGGAAUCUGUAUUCACGGGAGAAGGGACAUGAGGAUCACCCAUGUUUGAG	19.6	18.6		
AACAGGGAUUCAGGAUAUAUUAGCCGAGGCCGCGUAGAAGGGAAAUCCUGACAUGAGGAUCACCCAUGUCGACCCGCCUUCCAC			23.1	22.9
CUCUUGUAAGGAUAUGACUACAUAAAAAAAAAAAAAUGUAGUCAGAAGGUACAUGAGGAUCACCCAUGUACAAA	22.7	25.6		
GGAUAGGACAGAGGAUAUACGUGCUAGAGAUACUAGCAAAAUUUCCUCACAUGAGGAUCACCCAUGUAGAAGGCUGUCCUAUUG	15.6	460		
ACAUGAGGAUCACCCAUGUAGAAUGAAGAAGGAUGUUACUUGAGACUCACCCAUGUACAUAGGACAUAGGAUAUUCUAAUAAUU			10.1	7.83
AUUAUUGACAUAGGAUAUUGUUACAUGAGGAUCACCCAUGUUAUUUGGGAAUUAGGAAUAUUUUACAAGAAGGAUGUUGUUACA			106	72.5
CAGCAAAGGUAGAAGGCAGUACUGAUACAGUACUGAGGAUAUACAUGAGGAUCACCCAUGUUCUUCAGCUGGAAAUAAAUAAAA	8.98	134		
ACAUGAGGAUCACCCAUGUUGAAUUAGGAUAUUUGACUGCACAUGAGGUUCUCCCAUGUUCAACCGGAGAAGGGAUUAAUAAUU			318	132
AGUCGGCAUGAGAAGGGUUACAUGAGGAUCACCCAUGUGAUCAAAUCGUUAACAGGAUAUCAGGCGUCGGGCUUUGCCCGGAGG	16.4	106		
CGGAUGUCAGGAUAUCGUGCAUACAACGAAAGUUCUAUGUGCGAGAAGGGACAUGAGGAUCACCCAUGUUAACG	59.5	250		
